Where a chain is given by its changes, count along the chain named. Calls of active or inactive are those of the source. The rule behind the calls is not given here.
Experiments:
[1] = molecular target: T1, Cell division protein FtsZ (Escherichia coli K-12) (UniProt P0A9A6); assay: Binding affinity to Escherichia coli FtsZ at 40 uM by fluorescence anisotropy BoGTPgammaS competition assay
T1 sequence (whole entry): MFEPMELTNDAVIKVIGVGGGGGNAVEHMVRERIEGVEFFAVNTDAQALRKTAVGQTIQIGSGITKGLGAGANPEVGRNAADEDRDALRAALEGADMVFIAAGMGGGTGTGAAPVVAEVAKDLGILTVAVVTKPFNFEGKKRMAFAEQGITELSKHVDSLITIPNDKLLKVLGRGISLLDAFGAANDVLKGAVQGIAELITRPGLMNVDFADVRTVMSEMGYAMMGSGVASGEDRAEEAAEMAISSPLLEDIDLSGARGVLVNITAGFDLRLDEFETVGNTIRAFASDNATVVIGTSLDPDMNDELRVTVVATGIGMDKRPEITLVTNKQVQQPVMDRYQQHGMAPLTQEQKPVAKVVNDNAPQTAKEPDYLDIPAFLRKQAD
In short: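 Competition with fluorescent BoGTPγS. BoGTPγS (1 μM final) was mixed with 5 μM FtsZ and compound or unlabeled GTP at 0–40 μM. Buffer was 50 mM Tris·HCl pH 7.4, 50 mM KCl, 2 mM magnesium acetate. After 5 min at 25 °C, anisotropy was read at excitation 488 nm and emission 510 nm, in triplicate and averaged.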

[2] = molecular target: T1, Cell division protein FtsZ (Escherichia coli K-12); assay: Stimulation of Escherichia coli FtsZ assembly at 20 ug/mL by transmission electron microscopy
In short: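 EcFtsZ was polymerized with 20 μg/mL compound (10 μM protein, 1 mM GTP, 10 mM CaCl₂, Tris/KCl/Mg acetate buffer pH 7.4). The reaction was diluted 1:10 in polymerization buffer at room temperature and applied to glow-discharged Formvar/carbon copper grids. Grids were negatively stained 1 min with 1% phosphotungstic acid and imaged by TEM at 80 kV.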

[3] = molecular target: Cell division protein FtsZ (Staphylococcus aureus, UniProt P0A031, E185A); assay: Binding affinity to Staphylococcus aureus FtsZ E185A mutant expressed in Escherichia coli BL21 (DE3) at 25 degC by fluorescence anisotropy assay
In short: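 Purified SaFtsZ mutant protein (0–25 μM) mixed with 5 μM compound in 50 mM Tris·HCl pH 7.4, 50 mM KCl, 2 mM magnesium acetate. After 5 min at 25 °C, steady-state fluorescence anisotropy read at excitation 245 / emission 318 nm, G-factor corrected, triplicate. Kd from nonlinear least-squares fit.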

[4] = tested on: T2, Cell division protein FtsZ (Staphylococcus aureus), P0A031 [I228R]; assay: Binding affinity to Staphylococcus aureus FtsZ I228R mutant self-polymerization at 20 ug/mL by microtiter plate-based light scattering assay
T2 sequence (whole entry): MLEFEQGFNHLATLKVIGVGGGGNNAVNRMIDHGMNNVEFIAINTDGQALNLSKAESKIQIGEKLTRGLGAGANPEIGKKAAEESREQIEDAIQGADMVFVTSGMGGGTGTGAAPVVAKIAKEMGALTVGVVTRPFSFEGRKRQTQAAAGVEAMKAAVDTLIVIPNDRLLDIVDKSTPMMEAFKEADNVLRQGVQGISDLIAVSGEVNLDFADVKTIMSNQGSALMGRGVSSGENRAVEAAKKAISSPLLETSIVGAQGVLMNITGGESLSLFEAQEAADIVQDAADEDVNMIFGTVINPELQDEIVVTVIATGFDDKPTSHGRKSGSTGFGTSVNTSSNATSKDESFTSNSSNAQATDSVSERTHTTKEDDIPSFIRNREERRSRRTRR

[5] = tested on: Staphylococcus aureus; assay: Antimicrobial effect against methicillin-sensitive Staphylococcus aureus 8325-4 assessed as changes in MIC measured after 12 incubation cycles by stepwise broth microdilution method relative to initial compound MIC; assay type: functional, organism-based
In short: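 Stepwise resistance selection. S. aureus 8325-4 at 10⁵ CFU/mL was inoculated into 2-fold increasing compound concentrations and incubated 24 h at 37 °C. Aliquots from the well with the highest concentration still showing growth (2-fold below MIC) seeded a new serial 2-fold dilution plate. This was repeated for multiple cycles, with MIC determined each cycle.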

[6] = tested on: Staphylococcus aureus; assay: Potency index, ratio of vancomycin to compound bactericidal effect in methicillin-sensitive Staphylococcus aureus 8325-4 at 8 times MIC by time kill study; assay type: functional
[7] = tested on: T3, Cell division protein FtsZ (Staphylococcus aureus), P0A031 [E185A]; assay: Binding affinity to Staphylococcus aureus FtsZ E185A mutant self-polymerization at 20 ug/mL by microtiter plate-based light scattering assay
T3 sequence (whole entry): T2 sequence (whole entry) with E185A, R228I

[8] = molecular target: T4, Cell division protein FtsZ (Staphylococcus aureus) (UniProt P0A031); assay: Stimulation of Staphylococcus aureus FtsZ assembly and bundling at 20 ug/mL by transmission electron microscopy
T4 sequence (whole entry): T2 sequence (whole entry) with R228I
In short: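 SaFtsZ polymerized with 20 μg/mL compound under light-scattering assay conditions (10 μM protein, 1 mM GTP, 1 mM CaCl2, pH 7.4). Reaction diluted 1:10 in polymerization buffer, applied to glow-discharged Formvar/carbon grids, negatively stained with 1% phosphotungstic acid for 1 min, and imaged by TEM at 80 kV.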

[9] = Selectivity index, ratio of Kd for Enterococcus faecalis FtsZ to Kd for Escherichia coli FtsZ
In short: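 Buffer was 50 mM Tris·HCl pH 7.4, 50 mM KCl, 2 mM magnesium acetate. Kd came from nonlinear least-squares fits, and the index is the ratio of the two Kd values.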

In the case of `CC(C)(C)c1ccc(-c2cccc(CNC(=N)N)c2)cc1`, the Activity [1] is reported as “inactive”, the Activity [2] is reported as “Active” and the Kd [3] is reported as 38.3 µM. For the same compound, the Activity [4] was “Active”, the Activity [5] was “Active” and the Ratio [6] was 100. For the same compound, the Activity [7] was “inactive”, the Activity [8] was “Active” and the Ratio [9] was 6.

From ChEMBL document CHEMBL2176974, “A bactericidal guanidinomethyl biaryl that alters the dynamics of bacterial FtsZ polymerization” (J Med Chem, 2012)
